Data reported in ChEMBL document CHEMBL4808225, “Discovery and Characterization of Selective and Ligand-Efficient DYRK Inhibitors” (J Med Chem, 2021).

Target: Dual specificity protein kinase CLK2 (Homo sapiens) (UniProt P49760)
Assay: Inhibition of wild-type human partial length CLK2 (D144 to R498 residues) expressed in bacterial expression system assessed as remaining activity at 1 uM by Kinomescan method relative to control
Summary of the method: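 KINOMEscan competition binding panel run with inhibitor at 1 μM; read-out is remaining kinase activity (percent of control).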

Dual specificity protein kinase CLK2 (Homo sapiens), sequence (P49760 whole entry, looked up, the tested form may be a part): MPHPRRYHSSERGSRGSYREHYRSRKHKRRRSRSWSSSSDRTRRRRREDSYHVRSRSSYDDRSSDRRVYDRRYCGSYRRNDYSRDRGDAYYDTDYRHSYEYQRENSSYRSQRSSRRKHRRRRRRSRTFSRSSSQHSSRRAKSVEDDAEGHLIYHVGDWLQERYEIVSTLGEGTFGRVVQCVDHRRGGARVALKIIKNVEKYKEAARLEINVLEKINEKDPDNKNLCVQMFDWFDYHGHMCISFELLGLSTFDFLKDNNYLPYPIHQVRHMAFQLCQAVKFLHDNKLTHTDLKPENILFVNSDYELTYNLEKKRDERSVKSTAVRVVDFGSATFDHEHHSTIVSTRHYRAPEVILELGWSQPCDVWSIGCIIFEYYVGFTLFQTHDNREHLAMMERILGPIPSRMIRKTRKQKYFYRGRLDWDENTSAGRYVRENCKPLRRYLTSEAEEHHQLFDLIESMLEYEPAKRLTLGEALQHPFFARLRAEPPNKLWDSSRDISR

CN(C)c1nccc(-c2cnn3ncccc23)n1
Activity: 9.4%
